Values joined by “and” are separate entries in the source; they are usually repeats but may differ in a detail not shown here. Equal entries are not always repeated.
Tested on: HEK-293T
Assay: Multiplex assay against HEK293T
Assay type: toxicity, cell-based
Conditions: human
Method in brief: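 Cells were classed with CellPathfinder machine-learning gating, first as Hoechst high-intensity objects or normal cells, then (normal cells) as healthy, pyknosed or fragmented nuclei, and finally (pyknosed cells) as mitotic or apoptotic. Staining of live cells at seeding used Hoechst33342, BioTracker Green Microtubule Cytoskeleton Dye, MitoTracker Red and Annexin V Alexa Fluor 680, with imaging on a CQ1 microscope at 37°C and 5% CO2 after compound addition. Tubulin, mitochondrial-mass and membrane-permeability phenotypes are per cents of healthy-nucleus cells.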

[1] = 12 h, 1 µM, compound concentration 1 uM
[2] = 12 h, 10 µM, compound concentration 10 uM
[3] = 24 h, 1 µM, compound concentration 1 uM
[4] = 24 h, 10 µM, compound concentration 10 uM
[5] = 48 h, 1 µM, compound concentration 1 uM
[6] = 48 h, 10 µM, compound concentration 10 uM

SMILES: Nc1nccc(-c2ccn3c(N)nccc23)n1
- Population Apoptotic (%) [1]: 15.46% and 10.1%
- Population Fragmented Nuclei (%) [1]: 3.18% and 4.55%
- Population Healthy Nuclei (%) [1]: 68.79% and 31.17%
- Population Hoechst High Intensity Objects (%) [1]: 0%
- Population Membrane Permeable-Phenotype (%) [1]: 0.42% and 2.08%
- Population Mitochondria Different-Phenotype (%) [1]: 32.35% and 27.08%
- Population Mitotic Cells (%) [1]: 84.54% and 89.9%
- Population Normal (%) [1]: 100%
- Population Pyknosed Nuclei (%) [1]: 28.03% and 64.29%
- Total Cell Count [1]: 346 and 154
- Population Apoptotic (%) [2]: 15.73% and 12.77%
- Population Fragmented Nuclei (%) [2]: 2.41% and 4.48%
- Population Healthy Nuclei (%) [2]: 66.9% and 25.37%
- Population Hoechst High Intensity Objects (%) [2]: 0.34% and 0%
- Population Membrane Permeable-Phenotype (%) [2]: 1.03% and 0%
- Population Mitochondria Different-Phenotype (%) [2]: 38.66% and 17.65%
- Population Mitotic Cells (%) [2]: 84.27% and 87.23%
- Population Normal (%) [2]: 99.66% and 100%
- Population Pyknosed Nuclei (%) [2]: 30.69% and 70.15%
- Total Cell Count [2]: 291 and 134
- Population Apoptotic (%) [3]: 20.19% and 15.91%
- Population Fragmented Nuclei (%) [3]: 1.49% and 2.84%
- Population Healthy Nuclei (%) [3]: 76.43% and 34.75%
- Population Hoechst High Intensity Objects (%) [3]: 0% and 2.08%
- Population Membrane Permeable-Phenotype (%) [3]: 1.11% and 4.08%
- Population Mitochondria Different-Phenotype (%) [3]: 17.78% and 20.41%
- Population Mitotic Cells (%) [3]: 79.81% and 84.09%
- Population Normal (%) [3]: 100% and 97.92%
- Population Pyknosed Nuclei (%) [3]: 22.08% and 62.41%
- Population Tubulin-Different-Phenotype (%) [3]: 14.44% and 12.24%
- Population Apoptotic (%) [4]: 20.31% and 14.47%
- Population Fragmented Nuclei (%) [4]: 1.23% and 6.87%
- Population Healthy Nuclei (%) [4]: 79.14% and 35.11%
- Population Hoechst High Intensity Objects (%) [4]: 0.61% and 0%
- Population Membrane Permeable-Phenotype (%) [4]: 0% and 2.17%
- Population Mitochondria Different-Phenotype (%) [4]: 20.93% and 19.57%
- Population Mitotic Cells (%) [4]: 79.69% and 85.53%
- Population Normal (%) [4]: 99.39% and 100%
- Population Pyknosed Nuclei (%) [4]: 19.63% and 58.02%
- Population Tubulin-Different-Phenotype (%) [4]: 11.63% and 8.7%
- Total Cell Count [4]: 328 and 131
- Population Apoptotic (%) [5]: 8% and 18.75%
- Population Fragmented Nuclei (%) [5]: 5.17% and 4.03%
- Population Healthy Nuclei (%) [5]: 89.44% and 63.76%
- Population Hoechst High Intensity Objects (%) [5]: 0.11% and 0.67%
- Population Membrane Permeable-Phenotype (%) [5]: 5.66% and 3.16%
- Population Mitochondria Different-Phenotype (%) [5]: 18.92% and 21.05%
- Population Mitotic Cells (%) [5]: 92% and 81.25%
- Population Normal (%) [5]: 99.89% and 99.33%
- Population Apoptotic (%) [6]: 20% and 39.39%
- Population Fragmented Nuclei (%) [6]: 5.81% and 7.8%
- Population Healthy Nuclei (%) [6]: 85.77% and 68.79%
- Population Hoechst High Intensity Objects (%) [6]: 0.37% and 1.4%
- Population Membrane Permeable-Phenotype (%) [6]: 1.31% and 2.06%
- Population Mitochondria Different-Phenotype (%) [6]: 36.24% and 23.71%
- Population Mitotic Cells (%) [6]: 80% and 60.61%
- Population Normal (%) [6]: 99.63% and 98.6%
- Population Pyknosed Nuclei (%) [6]: 8.43% and 23.4%

SMILES: COC[C@@H](CC(C)C)NC1=N/C(=C\c2ccc3ncsc3c2)C(=O)N1C
- Population Apoptotic (%) [1]: 13.64% and 37.5%
- Population Fragmented Nuclei (%) [1]: 6.45% and 8%
- Population Healthy Nuclei (%) [1]: 58.06% and 23.43%
- Population Hoechst High Intensity Objects (%) [1]: 0.8% and 0%
- Population Membrane Permeable-Phenotype (%) [1]: 0.69% and 2.44%
- Population Mitotic Cells (%) [1]: 86.36% and 62.5%
- Population Normal (%) [1]: 99.2% and 100%
- Population Pyknosed Nuclei (%) [1]: 35.48% and 68.57%
- Population Tubulin-Different-Phenotype (%) [1]: 6.94% and 14.63%
- Total Cell Count [1]: 250 and 175
- Population Apoptotic (%) [2]: 25.51% and 35.09%
- Population Fragmented Nuclei (%) [2]: 88.19% and 92.28%
- Population Healthy Nuclei (%) [2]: 3.54% and 1.77%
- Population Hoechst High Intensity Objects (%) [2]: 4.51% and 10.38%
- Population Membrane Permeable-Phenotype (%) [2]: 0% and 5.88%
- Population Mitochondria Different-Phenotype (%) [2]: 0%
- Population Mitotic Cells (%) [2]: 74.49% and 64.91%
- Population Normal (%) [2]: 95.49% and 89.62%
- Population Pyknosed Nuclei (%) [2]: 8.27% and 5.95%
- Population Tubulin-Different-Phenotype (%) [2]: 16.67% and 5.88%
- Total Cell Count [2]: 1241 and 1069
- Population Apoptotic (%) [3]: 46.3% and 34.07%
- Population Fragmented Nuclei (%) [3]: 6.23% and 6.63%
- Population Healthy Nuclei (%) [3]: 76.07% and 38.55%
- Population Hoechst High Intensity Objects (%) [3]: 2.87% and 1.19%
- Population Membrane Permeable-Phenotype (%) [3]: 0.43% and 1.56%
- Population Mitochondria Different-Phenotype (%) [3]: 19.83% and 7.81%
- Population Mitotic Cells (%) [3]: 53.7% and 65.93%
- Population Normal (%) [3]: 97.13% and 98.81%
- Population Tubulin-Different-Phenotype (%) [3]: 19.4% and 12.5%
- Total Cell Count [3]: 314 and 168
- Population Apoptotic (%) [4]: 41.88% and 34.04%
- Population Fragmented Nuclei (%) [4]: 84.82% and 94.42%
- Population Healthy Nuclei (%) [4]: 4.67% and 1.42%
- Population Hoechst High Intensity Objects (%) [4]: 5.28% and 8.58%
- Population Membrane Permeable-Phenotype (%) [4]: 9.62% and 0%
- Population Mitochondria Different-Phenotype (%) [4]: 5.77% and 0%
- Population Mitotic Cells (%) [4]: 58.12% and 65.96%
- Population Normal (%) [4]: 94.72% and 91.42%
- Population Pyknosed Nuclei (%) [4]: 10.51% and 4.16%
- Population Tubulin-Different-Phenotype (%) [4]: 15.38% and 0%
- Total Cell Count [4]: 1175 and 1236
- Population Apoptotic (%) [5]: 43.33% and 39.58%
- Population Fragmented Nuclei (%) [5]: 10.02% and 10.37%
- Population Healthy Nuclei (%) [5]: 83.97% and 54.07%
- Population Hoechst High Intensity Objects (%) [5]: 2.16% and 8.16%
- Population Membrane Permeable-Phenotype (%) [5]: 3.34% and 1.37%
- Population Mitochondria Different-Phenotype (%) [5]: 36.28% and 26.03%
- Population Mitotic Cells (%) [5]: 56.67% and 60.42%
- Population Normal (%) [5]: 97.84% and 91.84%
- Population Fragmented Nuclei (%) [6]: 90.84% and 92.95%
- Population Healthy Nuclei (%) [6]: 2.22% and 3.18%
- Population Hoechst High Intensity Objects (%) [6]: 6.5% and 11.42%
- Population Membrane Permeable-Phenotype (%) [6]: 6.67% and 0%
- Population Mitochondria Different-Phenotype (%) [6]: 23.33% and 0%
- Population Normal (%) [6]: 93.5% and 88.58%
- Population Pyknosed Nuclei (%) [6]: 6.95% and 3.87%
- Population Tubulin-Different-Phenotype (%) [6]: 10% and 2.38%
- Total Cell Count [6]: 1447 and 1489

From ChEMBL document CHEMBL5724801, “EUbOPEN Chemogenomics Library - Multiplex” (2024)
